Laboratory results as given in ChEMBL document CHEMBL1122273, “5-sulfamoylorthanilic acids, a sulfonamide series with salidiuretic activity” (J Med Chem, 1983).

Species on record: Rattus norvegicus
Assay: Saluretic activity in the rat measured as concentration of Na+ in urine
Assay type: functional
Method in brief: (§1)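 Rats deprived of food 24 h, water ad libitum, dosed 50 mg/kg by stomach tube as suspension in 2% starch, no extra water load. Groups of three in diuresis funnels; urine over first 5 h collected. Na⁺ and K⁺ by flame photometry, Cl⁻ argentometrically; expressed as mequiv/kg.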

Row | Structure (SMILES) | Saluretic activity [m equiv 5hr-1 kg-1]
1 | CCC(C)S(=O)(=O)c1cc(NCc2ccco2)c(S(=O)(=O)[O-])cc1S(N)(=O)=O.[Na+] (stereo not drawn) | 6.7
2 | Cc1ccc(N(C)c2cc(NCc3ccco3)c(S(=O)(=O)[O-])cc2S(N)(=O)=O)cc1.[Na+] | 1.6
3 | Cc1ccc(Oc2cc(NCc3ccco3)c(S(=O)(=O)[O-])cc2S(N)(=O)=O)cc1C.[K+] | 2.2
4 | CN(c1ccccc1)c1cc(NCc2ccco2)c(S(=O)(=O)O)cc1S(N)(=O)=O.NC(N)=NC(=O)c1nc(Cl)c(N)nc1N | 3.5
5 | NCc1ccco1.NS(=O)(=O)c1cc(S(=O)(=O)O)c(NCc2ccco2)cc1Cl | 6.3
6 | CCN(c1ccccc1)c1cc(NCc2ccco2)c(S(=O)(=O)[O-])cc1S(N)(=O)=O.[Na+] | 0.4
7 | NS(=O)(=O)c1cc(S(=O)(=O)[O-])c(Oc2ccccc2)cc1NCc1ccco1.[K+] | 0.8
8 | Nc1cc(Oc2ccccc2)c(S(N)(=O)=O)cc1S(=O)(=O)[O-].[K+] | 0.5
9 | NS(=O)(=O)c1cc(S(=O)(=O)[O-])c(NCc2ccco2)cc1S(=O)(=O)Cc1ccccc1.[K+] | 0.8
10 | CNS(=O)(=O)c1cc(S(=O)(=O)[O-])c(NCc2ccco2)cc1Oc1ccccc1.[K+] | 0.8
11 | C1CCC(NC2CCCCC2)CC1.NS(=O)(=O)c1cc(S(=O)(=O)O)c(NCc2ccco2)cc1Oc1ccccc1 | 0.7
12 | CCCCCCS(=O)(=O)c1cc(NCc2ccco2)c(S(=O)(=O)[O-])cc1S(N)(=O)=O.[Na+] | 1.1
13 | Cc1cccc(Oc2cc(NCc3ccco3)c(S(=O)(=O)[O-])cc2S(N)(=O)=O)c1.[K+] | 6.7
14 | NS(=O)(=O)c1cc(S(=O)(=O)[O-])c(NCc2ccco2)cc1S(=O)(=O)C1CCCCCC1.[Na+] | 8.9
15 | NS(=O)(=O)c1cc(S(=O)(=O)[O-])c(NCc2ccco2)cc1S(=O)(=O)CC1CCCCC1.[Na+] | 8.8
16 | CN(C)S(=O)(=O)c1cc(S(=O)(=O)[O-])c(NCc2ccco2)cc1Oc1ccccc1.[K+] | 0.3
17 | NS(=O)(=O)c1cc(S(=O)(=O)[O-])c(NCc2ccco2)cc1Oc1cccc(Cl)c1.[K+] | 3.8

Species on record: Rattus norvegicus
Assay: Saluretic activity in the rat measured as concentration of K+ in urine
Assay type: functional
Method in brief: as §1

Row | Structure (SMILES) | Saluretic activity [m equiv 5hr-1 kg-1]
18 | CCC(C)S(=O)(=O)c1cc(NCc2ccco2)c(S(=O)(=O)[O-])cc1S(N)(=O)=O.[Na+] (stereo not drawn) | 1.9
19 | Cc1ccc(N(C)c2cc(NCc3ccco3)c(S(=O)(=O)[O-])cc2S(N)(=O)=O)cc1.[Na+] | 1.9
20 | Cc1ccc(Oc2cc(NCc3ccco3)c(S(=O)(=O)[O-])cc2S(N)(=O)=O)cc1C.[K+] | 1.4
21 | CN(c1ccccc1)c1cc(NCc2ccco2)c(S(=O)(=O)O)cc1S(N)(=O)=O.NC(N)=NC(=O)c1nc(Cl)c(N)nc1N | 0.4
22 | NCc1ccco1.NS(=O)(=O)c1cc(S(=O)(=O)O)c(NCc2ccco2)cc1Cl | 2.3
23 | CCN(c1ccccc1)c1cc(NCc2ccco2)c(S(=O)(=O)[O-])cc1S(N)(=O)=O.[Na+] | 1
24 | NS(=O)(=O)c1cc(S(=O)(=O)[O-])c(Oc2ccccc2)cc1NCc1ccco1.[K+] | 1
25 | Nc1cc(Oc2ccccc2)c(S(N)(=O)=O)cc1S(=O)(=O)[O-].[K+] | 1.3
26 | NS(=O)(=O)c1cc(S(=O)(=O)[O-])c(NCc2ccco2)cc1S(=O)(=O)Cc1ccccc1.[K+] | 0.6
27 | CNS(=O)(=O)c1cc(S(=O)(=O)[O-])c(NCc2ccco2)cc1Oc1ccccc1.[K+] | 0.8
28 | C1CCC(NC2CCCCC2)CC1.NS(=O)(=O)c1cc(S(=O)(=O)O)c(NCc2ccco2)cc1Oc1ccccc1 | 1
29 | CCCCCCS(=O)(=O)c1cc(NCc2ccco2)c(S(=O)(=O)[O-])cc1S(N)(=O)=O.[Na+] | 1.9
30 | Cc1cccc(Oc2cc(NCc3ccco3)c(S(=O)(=O)[O-])cc2S(N)(=O)=O)c1.[K+] | 2.2
31 | NS(=O)(=O)c1cc(S(=O)(=O)[O-])c(NCc2ccco2)cc1S(=O)(=O)C1CCCCCC1.[Na+] | 2.8
32 | NS(=O)(=O)c1cc(S(=O)(=O)[O-])c(NCc2ccco2)cc1S(=O)(=O)CC1CCCCC1.[Na+] | 2.7
33 | CN(C)S(=O)(=O)c1cc(S(=O)(=O)[O-])c(NCc2ccco2)cc1Oc1ccccc1.[K+] | 1.1
34 | NS(=O)(=O)c1cc(S(=O)(=O)[O-])c(NCc2ccco2)cc1Oc1cccc(Cl)c1.[K+] | 2

Species on record: Rattus norvegicus
Assay: Diuretic activity in the rats, determined by a modified Lipschitz test
Assay type: functional, Urine
Method in brief: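 Modified Lipschitz test: rats deprived of water 24 h, grouped in threes of similar weight in diuresis funnels. Oral dose of 50 mg/kg, suspended in 2% starch solution, by stomach tube.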

Row | Structure (SMILES) | Diuretic activity [mL/kg]
35 | CCC(C)S(=O)(=O)c1cc(NCc2ccco2)c(S(=O)(=O)[O-])cc1S(N)(=O)=O.[Na+] (stereo not drawn) | 4.5
36 | Cc1ccc(N(C)c2cc(NCc3ccco3)c(S(=O)(=O)[O-])cc2S(N)(=O)=O)cc1.[Na+] | 1.2
37 | Cc1ccc(Oc2cc(NCc3ccco3)c(S(=O)(=O)[O-])cc2S(N)(=O)=O)cc1C.[K+] | 1.3
38 | CN(c1ccccc1)c1cc(NCc2ccco2)c(S(=O)(=O)O)cc1S(N)(=O)=O.NC(N)=NC(=O)c1nc(Cl)c(N)nc1N | 3.3
39 | NCc1ccco1.NS(=O)(=O)c1cc(S(=O)(=O)O)c(NCc2ccco2)cc1Cl | 3.2
40 | CCN(c1ccccc1)c1cc(NCc2ccco2)c(S(=O)(=O)[O-])cc1S(N)(=O)=O.[Na+] | 0.8
41 | NS(=O)(=O)c1cc(S(=O)(=O)[O-])c(Oc2ccccc2)cc1NCc1ccco1.[K+] | 0.8
42 | Nc1cc(Oc2ccccc2)c(S(N)(=O)=O)cc1S(=O)(=O)[O-].[K+] | 1
43 | NS(=O)(=O)c1cc(S(=O)(=O)[O-])c(NCc2ccco2)cc1S(=O)(=O)Cc1ccccc1.[K+] | 1
44 | CNS(=O)(=O)c1cc(S(=O)(=O)[O-])c(NCc2ccco2)cc1Oc1ccccc1.[K+] | 1.6
45 | C1CCC(NC2CCCCC2)CC1.NS(=O)(=O)c1cc(S(=O)(=O)O)c(NCc2ccco2)cc1Oc1ccccc1 | 0.9
46 | CCCCCCS(=O)(=O)c1cc(NCc2ccco2)c(S(=O)(=O)[O-])cc1S(N)(=O)=O.[Na+] | 0.7
47 | Cc1cccc(Oc2cc(NCc3ccco3)c(S(=O)(=O)[O-])cc2S(N)(=O)=O)c1.[K+] | 4.4
48 | NS(=O)(=O)c1cc(S(=O)(=O)[O-])c(NCc2ccco2)cc1S(=O)(=O)C1CCCCCC1.[Na+] | 4
49 | NS(=O)(=O)c1cc(S(=O)(=O)[O-])c(NCc2ccco2)cc1S(=O)(=O)CC1CCCCC1.[Na+] | 4.6
50 | CN(C)S(=O)(=O)c1cc(S(=O)(=O)[O-])c(NCc2ccco2)cc1Oc1ccccc1.[K+] | 1.2
51 | NS(=O)(=O)c1cc(S(=O)(=O)[O-])c(NCc2ccco2)cc1Oc1cccc(Cl)c1.[K+] | 2

Species on record: Rattus norvegicus
Assay: Saluretic activity in the rat measured as concentration of chloride in urine
Assay type: functional
Method in brief: as §1

Row | Structure (SMILES) | Saluretic activity [m equiv 5hr-1 kg-1]
52 | CCC(C)S(=O)(=O)c1cc(NCc2ccco2)c(S(=O)(=O)[O-])cc1S(N)(=O)=O.[Na+] (stereo not drawn) | 8.5
53 | Cc1ccc(N(C)c2cc(NCc3ccco3)c(S(=O)(=O)[O-])cc2S(N)(=O)=O)cc1.[Na+] | 2.3
54 | Cc1ccc(Oc2cc(NCc3ccco3)c(S(=O)(=O)[O-])cc2S(N)(=O)=O)cc1C.[K+] | 3.7
55 | CN(c1ccccc1)c1cc(NCc2ccco2)c(S(=O)(=O)O)cc1S(N)(=O)=O.NC(N)=NC(=O)c1nc(Cl)c(N)nc1N | 2.3
56 | NCc1ccco1.NS(=O)(=O)c1cc(S(=O)(=O)O)c(NCc2ccco2)cc1Cl | 7.2
57 | CCN(c1ccccc1)c1cc(NCc2ccco2)c(S(=O)(=O)[O-])cc1S(N)(=O)=O.[Na+] | 0.3
58 | NS(=O)(=O)c1cc(S(=O)(=O)[O-])c(Oc2ccccc2)cc1NCc1ccco1.[K+] | 0.8
59 | Nc1cc(Oc2ccccc2)c(S(N)(=O)=O)cc1S(=O)(=O)[O-].[K+] | 0.7
60 | NS(=O)(=O)c1cc(S(=O)(=O)[O-])c(NCc2ccco2)cc1S(=O)(=O)Cc1ccccc1.[K+] | 0.7
61 | CNS(=O)(=O)c1cc(S(=O)(=O)[O-])c(NCc2ccco2)cc1Oc1ccccc1.[K+] | 1
62 | C1CCC(NC2CCCCC2)CC1.NS(=O)(=O)c1cc(S(=O)(=O)O)c(NCc2ccco2)cc1Oc1ccccc1 | 0.8
63 | CCCCCCS(=O)(=O)c1cc(NCc2ccco2)c(S(=O)(=O)[O-])cc1S(N)(=O)=O.[Na+] | 1.2
64 | Cc1cccc(Oc2cc(NCc3ccco3)c(S(=O)(=O)[O-])cc2S(N)(=O)=O)c1.[K+] | 7.9
65 | NS(=O)(=O)c1cc(S(=O)(=O)[O-])c(NCc2ccco2)cc1S(=O)(=O)C1CCCCCC1.[Na+] | 9.9
66 | NS(=O)(=O)c1cc(S(=O)(=O)[O-])c(NCc2ccco2)cc1S(=O)(=O)CC1CCCCC1.[Na+] | 10.7
67 | CN(C)S(=O)(=O)c1cc(S(=O)(=O)[O-])c(NCc2ccco2)cc1Oc1ccccc1.[K+] | 0.7
68 | NS(=O)(=O)c1cc(S(=O)(=O)[O-])c(NCc2ccco2)cc1Oc1cccc(Cl)c1.[K+] | 5.1
